From PubChem BioAssay
Rows were chosen to be rich in hits. Some 9.8% of all compounds tested hit in one or more screens of this group.
Rad51 HR inh – blocks human Rad51 in homologous recombination; Q06609; hRad51 DNA strand exchange, fluorescence dequenching; inhibition, % at 10 µM; 0.085% of 200,000 active; AID 1385;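 active means inhibition above 40% at the single screening dose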;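 further: 0% = DMSO control wells and 100% = blanks with heterologous ssDNA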
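Read-out basis: percent inhibition relative to plate controls and blanks / Assay system: human Rad51 nucleoprotein filaments preassembled on unlabelled ssDNA / Timing: filaments 15 min 37 °C, then compound 30 min / Control set: per-plate controls and blanks / Technique: fluorescence dequenching at 485/520 nm / Compound: 10 µM final, single point / Also added: Fluorescein- and BHQ1-tagged 47-mer duplex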
WT yeast gro inh – growth inhibition of WT yeast, mitochondrial fusion screen. AID 1362. 2.1% of 190,000 active. mitochondrial fusion phenotypic screen, WT strain. inhibition, % at 10 µM; in the data active means inhibition above about 58%; tested in S. cerevisiae
PMI act – phosphomannose isomerase (human) activation. AID 1214. activation factor at 20 µM. purified human PMI, coupled resazurin fluorescence, 20 min; stronger effect = higher value; 1 = vehicle control, 0 substrate-free wells. 0.005% of 190,000 active;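 active means activation factor of 2 or more at 20 µM, relative to plate controls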
Target sequence (P34949 whole entry, looked up): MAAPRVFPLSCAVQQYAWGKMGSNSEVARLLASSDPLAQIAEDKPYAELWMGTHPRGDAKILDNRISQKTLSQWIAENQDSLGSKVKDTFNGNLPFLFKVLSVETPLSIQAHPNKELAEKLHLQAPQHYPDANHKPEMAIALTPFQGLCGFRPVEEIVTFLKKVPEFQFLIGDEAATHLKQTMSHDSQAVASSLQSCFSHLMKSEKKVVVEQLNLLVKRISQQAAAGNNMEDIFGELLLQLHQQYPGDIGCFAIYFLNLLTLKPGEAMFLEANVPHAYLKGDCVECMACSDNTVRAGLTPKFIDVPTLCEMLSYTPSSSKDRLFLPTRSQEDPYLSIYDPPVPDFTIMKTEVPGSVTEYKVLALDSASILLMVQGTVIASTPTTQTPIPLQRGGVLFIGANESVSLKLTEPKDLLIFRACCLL
Lmaj promast – inhibitors of Leishmania major promastigote growth; Leishmania major promastigotes, resazurin fluorescence viability; inhibition, % at 10 µM; 9% of 200,000 active; AID 1063; in the data active means inhibition above about 50%;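 further: promastigotes grown with compound for 44 hours at 28 °C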
PMI act hi M6P – PMI (human) activation, high substrate. 0.34% of 190,000 active. AID 1216. activation factor at 20 µM. coupled PMI enzyme assay, resazurin fluorescence, 20 min; stronger effect = higher value; 1 = untreated enzyme, 0 = substrate-free blank;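 active means activation factor of 2 or more at 20 µM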
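Test system: Human PMI in coupled enzyme assay | Input: 15 ng/mL PMI | Medium: HEPES-buffered pH 7.4 with magnesium and detergent | Compound: One concentration, 20 µM, in 1% DMSO | Incubation: Enzyme reaction with compound 20 min at room temperature | Detection: Diaphorase-driven resazurin-to-resorufin fluorescence, excitation 544, emission 590 nm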
m-calpain inh – inhibitors of pig calpain II; AID 1236; 0.37% of 220,000 active; purified calpain II, fluorogenic peptide substrate, 30 min; inhibition, % at 16 µM;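 active means inhibition above about 50%, limit read from the data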
An asterisk follows results filed as active; nt = not tested or not shown.

SMILES	Rad51 HR inh	WT yeast gro inh	PMI act	Lmaj promast	PMI act hi M6P	m-calpain inh
Cc1ccc(NC(=S)N(CCN(C)C)Cc2cc3cc(C)ccc3[nH]c2=O)cc1	-7.3	16.1	1	44.2	1	-4.5
O=C(Cc1ccc(Cl)cc1)Nc1cccc(S(=O)(=O)Nc2ccccc2F)c1	-5.5	-6.7	0.8	69.1*	0.9	-27.6
O=C(CCC(=O)N(CC(=O)NC1CCCCC1)Cc1ccccc1)Nc1ccccn1	-3.0	3.8	1.1	14.3	1	38.7
CS(=O)(=O)N(CC(=O)Nc1ccccc1Cl)c1ccc(Cl)cc1	-5.8	-6.5	0.9	5.1	0.9	-21.9
C=CCOc1c(Br)cc(CNc2ccc(NC(=O)CCC)cc2)cc1OCC	-7.6	22.1	0.9	87.3*	0.8	-19.3
O=C(NC1CCCCC1)Sc1ccc(Cl)cc1	4.9	5.6	0.7	63.5*	1.3	-3.0
O=C1/C(=C/c2ccco2)CCc2ccccc21	nt	4.2	0.6	-4.6	0.4	1.5
O=[N+]([O-])c1nn(-c2ccc3c(c2)OCCO3)n(O)c1=NCc1ccc(F)cc1Cl	-35.1	0.9	1	84.7*	1	-25.0
CCOC(=O)N1CCN(C(=O)COc2cccc3c2CCN(Cc2ccccc2F)C3=O)CC1	-2.1	4.9	0.9	66.5*	0.9	5.3
COc1ccc2cc(C(c3nnnn3Cc3ccccc3)N3CCCCCC3)c(=O)[nH]c2c1 (stereo not drawn)	-8.0	nt	1	36.2	1.3	nt
CN1CCN(C(=S)SCC(=O)Nc2nc(-c3ccccc3)c(-c3ccccc3)o2)CC1	-10.2	30.6	0.8	-1.4	0.9	-1.7
NC(=O)COc1ccc2oc(-c3ccccc3)cc(=O)c2c1	-11.2	6.0	1	7.2	1.1	-257.1
Cc1ccc(C2(c3noc(CN(C)Cc4cnn(C)c4)n3)CCCC2)cc1	18.2	15.1	0.9	5.6	0.9	1.4
Cc1ccc(S(=O)(=O)c2c(C)cc(C)nc2Cl)cc1	6.3	2.9	0.9	-3.1	1	15.9
O=C(CSc1ncnc2c1cnn2-c1ccccc1)Nc1ccc2c(c1)OCO2	nt	3.1	1	3.6	1	2.0
COc1ccc(NC(=S)N(Cc2ccccn2)Cc2ccccc2Cl)cc1	-2.5	74.8*	0.9	37.2	0.9	4.6
Cc1ccc(CCc2nnc(SCC(=O)Nc3ccccc3Cl)n2-c2ccccc2)o1	-6.1	25.8	0.9	6.0	1	8.8
Cc1cc(OCCCn2ccnc2)cc(C)c1Cl	6.7	66.2*	1	89.2*	1	12.1
CCN(CC)S(=O)(=O)c1ccc(N=Nc2c(C)[nH]n(C(N)=S)c2=O)cc1	1.8	15.4	1.1	2.5	1.2	5.4
O=C(N/N=C/c1cc2c3c(c1O)CCCN3CCC2)c1ccccc1O	-15.8	4.7	0.7	100.0*	0.5	-80.3
CCCOc1ccc(-c2nc(C#N)c(NCC3CCCO3)o2)cc1 (stereo not drawn)	2.5	7.5	0.9	92.1*	1	-246.7
CCCn1c(NC(=S)Nc2ccccc2)nc2ccccc21	8.3	24.2	0.8	30.9	0.9	9.6
CNC(=S)N(Cc1cccs1)Cc1cc2cc(OC)c(OC)cc2[nH]c1=O	-8.6	-8.0	0.9	61.9*	0.9	-77.3
CC(=O)Nc1cccc(C(=O)/C=C/c2ccc(C)cc2)c1	-13.7	43.2	0.9	100.0*	0.9	17.3
N=c1c2c(-c3ccccc3)c(-c3ccccc3)n(Cc3ccccc3)c2ncn1CCO	1.6	1.6	1.1	100.5*	1.1	-39.9
SMILES	Rad51 HR inh	WT yeast gro inh	PMI act	Lmaj promast	PMI act hi M6P	m-calpain inh
O=S(=O)(Nc1ccc2cn[nH]c2c1)c1ccc(Cl)s1	3.5	-11.4	1	2.0	0.9	-14.7
Cc1ccc(/C=N/NC(=O)c2cc(C3CC3)nc3ccccc23)o1	nt	1.6	1.3	14.7	1.4	-1.6
CS(=O)(=O)N1CCN(c2ccccc2NC(=O)c2ccc(-c3ccc(Br)cc3)o2)CC1	nt	17.3	0.9	52.9*	0.9	-315.9
Cc1ccc(NCC(=O)N/N=C/c2ccc(C(=O)O)cc2)cc1	19.2	nt	nt	nt	nt	0.8
O=C(Oc1ccc(Br)cc1C(=O)/C=C/c1ccccc1F)c1ccco1	nt	nt	nt	99.5*	nt	nt
CCn1c(=N)c(C(N)=O)cc2c(=O)n3cccc(C)c3nc21	nt	nt	nt	99.8*	nt	nt
Cn1c(=O)n(C)c2cc(NC(=O)c3cccc([N+](=O)[O-])c3)c(Br)cc21	2.4	1.8	0.9	59.8*	0.8	-21.9
Cc1nnc2sc(SCC(=O)Nc3nccs3)nn2c1=O	-5.1	1.6	0.9	92.0*	1	27.6
CCOc1ccc(N2CC(C(=O)Nc3cccc(S(=O)(=O)NC4=NCCC4)c3)CC2=O)cc1 (stereo not drawn)	21.4	nt	nt	nt	nt	-9.3
O=C(CSc1nncs1)Nc1cc(-c2ccccc2)nn1-c1ccccc1	1.8	-2.6	1	50.8*	1.1	-5.2
CCN1CCN(c2ccc(NC(=O)CCc3c(C)nc4c(-c5ccccc5)c(C)nn4c3C)cc2)CC1	-8.8	-6.6	1	100.3*	0.9	-10.0
CS(=O)(=O)N(CC(=O)Nc1ccccc1C(=O)NCc1ccccc1)c1ccc2c(c1)OCCO2	0.8	-2.2	0.9	15.2	1	-35.4
CCOC(=O)C1=C(C)NC(=O)NC1c1ccc(-c2ccc(Cl)cc2)o1 (stereo not drawn)	-6.8	-16.3	0.9	13.5	1	-6.7
Cc1noc(C)c1S(=O)(=O)N(C)CC(=O)NCc1ccccc1	7.5	-8.6	1	-5.9	1.1	3.7
O=C1/C(=C\c2cccnc2)Sc2ccccc21	nt	15.0	0.8	99.6*	0.8	18.6
COc1cccc(C(=O)N2CCN(C(=O)c3cccc(F)c3)CC2)c1	-7.2	-4.3	1	-7.2	1	1.0
Cc1ccc(CNC(=O)COC(=O)[C@@H]2CC(O)CN2S(=O)(=O)c2ccc3c(c2)OCCO3)cc1 (stereo partly drawn)	7.5	-5.0	1	-2.0	1	1.7
CN=C(Nc1cc(Cl)ccc1Cl)SC1CC(=O)N(c2ccc(C(=O)OC)cc2)C1=O (stereo not drawn)	-1.4	69.3*	0.8	34.1	0.8	-18.6
OC(CNCc1ccccc1)c1ccccc1 (stereo not drawn)	20.2	nt	nt	nt	nt	3.2
CCc1ccccc1-n1nnnc1-c1cnccc1C(F)(F)F	-2.9	nt	nt	nt	nt	7.5
CCN(CC)CCNc1ccc(CO)c2sc3ccccc3c(=O)c12	-6.5	18.8	0.8	99.8*	0.6	5.4
Cc1cc(C)n(C(CC(=O)N2CCc3ccccc3C2)C(=O)O)n1 (stereo not drawn)	4.4	1.7	1.1	-4.2	1	20.7
C=CCc1ccc(OCCCN2CCCC(C)C2)c(OC)c1 (stereo not drawn)	-6.7	0.1	0.9	99.6*	0.9	-39.7
COc1ccc(C(NC(=O)C2CCCCC2)c2c(O)ccc3ccccc23)cc1 (stereo not drawn)	-10.6	20.1	0.8	99.8*	0.8	-12.7
O=C(O)c1ccccc1C(=O)NC1CCCCNC1=O (stereo not drawn)	nt	nt	nt	nt	nt	30.9
